Source: PubChem (several laboratories)
GAA850 FXN act: FXN promoter activators, primary screen, cell-based, luciferase luminescence, HEK293 lucGAA850; AID 540364, 2011; activation, % at 6 µM; 360,000 tested, 0.56% active; HEK293 lucGAA850 FXN promoter luciferase reporter, 24 h; percent of 10 µM SAHA response;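 active = activation above the average of all compounds screened plus 3 SD, cutoff fixed separately per campaign, cut at about 7.5% in these data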;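 note: 0% = DMSO wells and 100% = 10 µM SAHA wells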
HIF act: HIF pathway transcriptional activators, primary screen, cell-based, U2OS HRE-luciferase, luminescence. AID 1910, 2009. U2OS HRE-luciferase reporter; normalized: DMSO 0%, desferrioxamine 100%. activation, % at 7.5 µM (by protocol). 300,000 tested, 0.32% active;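 active = mean activation of at least 10% of the iron chelator positive control signal, with at least half of replicates also reaching 10%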
Hsp70 act: Hsp70 transcriptional activators, primary screen, cell-based, HeLa, Hsp70 promoter luciferase, luminescence, 10 µM; HeLa Hsp70 promoter luciferase reporter; scaled: vehicle 0, proteasome-inhibitor control 100%; activation, % at 10 µM; 200,000 tested, 0.04% active;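 active = activation above the mean across all tested compounds plus 3 SD, cutoff set per campaign, cut at about 5.5% in these data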;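 note: 100% = MG132 at 30 µM as the positive control and 0% = DMSO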
Rad51 HR inh: human RAD51 strand exchange inhibitors, primary screen, biochemical, fluorescence. hRad51 DNA strand exchange, fluorescence dequenching. 200,000 tested, 0.085% active. DNA repair protein RAD51 homolog 1 (Homo sapiens), Q06609. inhibition, % at 10 µM;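 active = inhibition above 40% at the single screening dose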;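 note: 0% = DMSO control wells and 100% = blanks with heterologous ssDNA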
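System: hRad51 filaments on single-stranded DNA; reagent: Fluorescein- and BHQ1-tagged 47-mer duplex; compound dosing: one concentration, 10 µM final; timing: filaments 15 min 37 °C, then compound 30 min; measured by: fluorescein emission 520 nm, excitation 485 nm; benchmarks: per-plate controls and blanks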
ABHD5-PLIN5 inh: ABHD5-PLIN5 interaction inhibitors, primary screen, cell lysate, split luciferase complementation, luminescence; Perilipin-5 (Homo sapiens) + 1-acylglycerol-3-phosphate O-acyltransferase ABHD5 (Homo …; Split G. princeps luciferase complementation, 4 h; inhibition, % at 4 µM; 360,000 tested, 0.78% active; AID 602281, 2012;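 active = inhibition above the mean inhibition across every tested compound plus 3 SD, cut at about 22% in these data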;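 note: 0% = DMSO only wells and the 100% control is not disclosed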
TAG inh: inhibitors of triacylglycerol accumulation, primary screen, cell-based, uHTS, fluorescence, H9c2; inhibition, % at 12.5 µM; H9c2 cells, Nile Red lipid (TAG) fluorescence; cells loaded with 200 µM oleic acid; 230,000 tested, 0.66% active;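 active = pattern-corrected inhibition of lipid staining of at least 50% with the nuclear-stain viability signal not falling by more than 50%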;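 note: 0% = DMSO wells and 100% = triacsin C control wells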
ABHD5-PLIN5 conf: ABHD5-PLIN5 interaction inhibitors, confirmation, biochemical, luminescence. shares compounds with ABHD5-PLIN5 inh. 2,200 tested, 67% active. inhibition, % at 4 µM; in the data active = inhibition above about 23%;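 note: 0% = DMSO vehicle wells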
HNF4 counter: HNF4 dimerization inhibitors, counter-screen for ABHD5-PLIN5 interaction inhibitor project, biochemical, split-luciferase complementation, luminescence; shares compounds with ABHD5-PLIN5 inh; inhibition, % at 4 µM; 2,200 tested, 77% active; AID 651674, 2012;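 active = mean inhibition across replicate wells exceeding the computed hit threshold, cut at about 13% in these data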;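 note: light from luciferase halves that rejoin when HNF4 fusion proteins dimerize; 0% = DMSO only wells and the 100% control is not given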
Target sequence (P41235 whole entry, looked up, the tested form may be a part): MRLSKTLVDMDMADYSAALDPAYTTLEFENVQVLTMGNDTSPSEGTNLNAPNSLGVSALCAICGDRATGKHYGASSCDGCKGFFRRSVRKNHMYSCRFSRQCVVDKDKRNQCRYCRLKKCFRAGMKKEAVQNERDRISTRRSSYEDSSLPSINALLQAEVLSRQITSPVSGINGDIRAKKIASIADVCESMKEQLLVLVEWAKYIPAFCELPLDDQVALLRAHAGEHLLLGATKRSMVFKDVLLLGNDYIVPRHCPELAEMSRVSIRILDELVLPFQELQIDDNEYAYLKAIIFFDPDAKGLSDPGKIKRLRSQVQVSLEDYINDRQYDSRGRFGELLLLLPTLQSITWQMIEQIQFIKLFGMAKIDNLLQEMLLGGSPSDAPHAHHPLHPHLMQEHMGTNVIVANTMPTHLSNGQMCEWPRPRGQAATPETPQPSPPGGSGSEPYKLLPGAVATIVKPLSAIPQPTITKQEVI
* = called active by the depositor; x = no result shown. Most compounds without a hit are left out; they make up all but 1.9% or so of the library.

SMILES | GAA850 FXN act | HIF act | Hsp70 act | Rad51 HR inh | ABHD5-PLIN5 inh | TAG inh | ABHD5-PLIN5 conf | HNF4 counter
CC(=O)NS(=O)(=O)c1ccc(NC(=O)CC(C)c2ccccc2)cc1 (stereo unspecified) | 2 | 0 | 0 | 1 | 10 | 4 | x | x
CN1C(=O)C(=O)/C(=C(/O)c2ccc(Br)cc2)C1c1ccc(Cl)cc1 (stereo unspecified) | -1 | -1 | x | x | -6 | x | x | x
Cc1ccc(C2CC(c3cccs3)=NN2C(=O)c2ccc(Br)o2)cc1 (stereo unspecified) | 2 | 1 | 0 | x | 25* | 37 | 45* | 58*
Cc1cc2oc(=O)sc2cc1NS(=O)(=O)c1ccccc1 | -1 | 0 | x | x | 39* | x | -72 | -27
C=CCn1c(SCc2ccc3c(c2)OCO3)nc2scc(-c3ccco3)c2c1=O | 3 | 0 | 0 | -4 | 36* | -3 | 17 | 10
COc1cccc(-c2sc3ccccc3c2-c2ccc(OCCN3CCCCC3)cc2)c1 | -1 | x | x | x | 29* | 41 | 9 | -6
CCCCNC(=O)C[C@@H]1C[C@@]2(C(=O)OC)CCCCC=C2N(Cc2ccccc2)C1=O | x | x | x | x | 0 | x | x | x
O=C(NCc1ccccc1)C(c1ccccc1)n1c(=O)c(-c2ccco2)nc2ccccc21 (stereo unspecified) | x | x | x | x | 74* | x | 48* | 12
S=C(NCCCN1CCOCC1)N1CCN(c2nc(-c3ccc(Cl)cc3)cs2)CC1 | -1 | 0 | -1 | -4 | 32* | x | 17 | 3
O=C(/C=C/c1ccccc1)c1ccc2ccccc2c1 | 7 | x | x | x | 53* | 2 | 76* | 63*
Cc1ccc(C2Nc3ccc4ccccc4c3C3=C2C(=O)CC(C)(C)C3)o1 (stereo unspecified) | 4 | 3 | 0 | -10 | 30* | x | 4 | 7
Cc1nn(CC(=O)Nc2ccccn2)c(C)c1[N+](=O)[O-] | 0 | 0 | 0 | 2 | 73* | x | 2 | -4
CC(C)Oc1ccc(C(=O)/C=C2/C(=O)Nc3ccccc32)cc1 | 4 | 1 | x | x | 62* | x | 82* | 86*
O=C(Nc1ccccc1)C1=C(c2ccccc2)S(=O)(=O)CCS1(=O)=O | -14 | -8 | 0 | 42* | 88* | 93 | 100* | 108*
O=C(NCc1ccccc1)c1ccc(CN(c2ccccn2)S(=O)(=O)c2ccccc2)cc1 | 1 | 0 | 0 | -3 | 4 | -2 | x | x
COc1ccc(C(=O)/C=C2\C(=O)Nc3ccc(Br)cc32)cc1 | 2 | x | x | x | 85* | -2 | 97* | 91*
O=C1C(O)=C(O)C(=O)c2ccccc21 | -2 | x | x | 5 | 42* | x | 7 | 67*
O=C(CSc1nnc(-c2cccnc2)n1Cc1ccco1)c1ccc(Br)cc1 | 3 | 0 | 0 | -1 | 2 | x | x | x
CCn1c(=O)cc(N2CCOCC2)[nH]c1=O | 1 | 0 | 0 | -2 | -1 | -3 | x | x
Cc1nc2nc(C)n(CCN3CCOCC3)c(=O)c2c(-c2cccc([N+](=O)[O-])c2)c1C(=O)CCCCCCCCCCN1CCC(c2ccccc2)(c2ccccc2)CC1 | -8 | x | x | x | 42* | 127* | 13 | -2
Cc1ccc(C(=O)N/C(=C\c2ccc(-c3cc(Cl)ccc3Cl)o2)C(=O)NCc2cccnc2)cc1 | -3 | 0 | 0 | x | 2 | 34 | x | x
O=C(c1ccc(N2CCCCC2)c([N+](=O)[O-])c1)N1CCOCC1 | 2 | 1 | 0 | 3 | 0 | 11 | x | x
CCCCNC(=O)C(c1ccc(OCC(=O)OC)c(C(=O)OC)c1)N(CCOC)C(=O)CCCCCN1C(=O)NC(c2ccc(-c3ccccc3)cc2)C(C(=O)OCc2ccccc2)=C1C (stereo unspecified) | x | -3 | x | x | x | x | x | x
COc1cccc(C2c3cc4c(cc3OC(C)(N3CCCC3)C2C)OCO4)c1O (stereo unspecified) | -5 | x | x | x | -4 | 19 | x | x
Cc1ccc(/C=C2/NC(=O)N(Cc3ccc(Br)cc3)C2=O)o1 | 6 | 1 | 0 | 0 | 55* | x | 63* | 93*
SMILES | GAA850 FXN act | HIF act | Hsp70 act | Rad51 HR inh | ABHD5-PLIN5 inh | TAG inh | ABHD5-PLIN5 conf | HNF4 counter
CCCCCCSc1ccc(-c2nc3ccc(Cl)cn3c2NC2CCCCC2)cc1 | 0 | x | x | x | -8 | 13 | x | x
Cc1ccccc1CSCC(=O)Nc1ccccc1F | 2 | -13 | x | x | -2 | x | x | x
C=C1C(=O)[C@]23C[C@H]1CCC2[C@@]1(C)C(C[C@@H]3O)[C@](C)(C(=O)OC)CC[C@@H]1O (stereo partly specified) | x | x | x | x | 39* | x | 67* | 108*
CCN1C(=O)N/C(=C/c2ccc(C)o2)C1=O | 2 | 0 | 0 | 4 | 42* | 6 | 27* | 89*
O=C(O)c1cc([N+](=O)[O-])c(Sc2nc3ccccc3[nH]2)c([N+](=O)[O-])c1 | 0 | -2 | x | x | 35* | x | 53* | 54*
COc1ccc(C(=O)/C=C/c2ccc(OC)c(O)c2)c(F)c1 | -4 | 1 | 0 | -11 | 29* | x | 55* | 50*
CC1CCN(S(=O)(=O)c2ccc(NC(=O)Cc3cccs3)cc2)CC1 | 2 | 0 | 0 | -7 | 33* | x | 44* | 1
Cc1ccc2cc(C#N)c(NCc3ccco3)nc2c1 | 0 | 0 | 0 | -8 | 24* | 3 | 46* | 61*
Cc1ccc(-n2nc3c(N4CCC(C(=O)NCCc5cccs5)CC4)nnc(C)c3c2C)cc1 | 0 | -1 | x | x | 13 | x | x | x
COC(=O)c1cc(=O)n(Cc2ccc3c(c2)OCO3)c(=Nc2ccc(F)cc2)s1 | 0 | 0 | 0 | 2 | 2 | 16 | x | x
CCc1nnc(NC(=O)c2ccc(OCc3c(C)noc3C)c(OC)c2)s1 | -2 | 1 | 0 | -3 | -1 | -3 | x | x
CC(C)c1ccc(N2C=Nc3ccc(C(C)C)cc3C2)cc1 | 3 | 1 | x | -3 | 36* | 6 | 24* | 10
c1ccc(-c2nnnn2-c2ccccc2)cc1 | 0 | 1 | x | x | -3 | x | x | x
COc1cccc(-c2sc3ccc(OC)cc3c2-c2ccc(OCCN3CCCC3)cc2)c1 | 2 | x | x | x | 22 | 18 | x | x
